This data set can be described thus: Apparent acid dissociation constant (pK) was determined. Format: ADME. As to conditions: for pKa: read-out: pK. In short, it runs like this:
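Analogue bound to apo-aspartate aminotransferase (complex formed at pH 8.3) was titrated toward lower pH by adding 2 M acetate buffer, pH 5.4. Absorption spectra were followed for the shift of the bound-coenzyme band to 420 nm, and the pK was estimated from the pH dependence of that spectral change.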

Structures are written as SMILES. Where “and” joins values, the source holds several entries; their conditions need not be identical. Equal entries are not always repeated.

Take `CCOP(=O)(Cc1cnc(C)c(O)c1CO)OCC`: the pK amounted to 8.59 and the pKa stood at 4.53.

As for `CCOP(=O)(O)Cc1cnc(C)c(O)c1C=O`, the pK was 3.91 and 8.21.

Take `CCOP(=O)(Cc1cnc(C)c(O)c1C=O)OCC`: the pK was 3.03 and 7.

On to `Cc1cnc(C)c(O)c1C=O`, for which the pK came to 8.05 and the pKa was determined as 4.15.

As to `Cc1ncc(CP(=O)(O)O)c(C=O)c1O`, the pK was 4.07 and 6.76 and 9.2.

As to `Cc1ncc(COP(=O)(O)O)c(C=O)c1O` [PYRIDOXAL PHOSPHATE ANHYDROUS], the pK was 3.62 and 6.1 and 8.33.
